Screens from PubChem.
An excerpt weighted towards active compounds, which were near 3.1% of everything screened.
hERG protect = hERG rescue from dofetilide block, primary screen, cell-based, CHO-hERG, FluxOR thallium flux, dofetilide IC70. hit rate 0.51% among 310,000. dofetilide IC70 present. activation (rescue from dofetilide block), less the hit threshold, % at 10 µM. Voltage-gated inwardly rectifying potassium channel KCNH2 (Homo sapiens), Q12809;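 active = activation above the mean of controls blocked by dofetilide plus 5 SD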;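 also: thallium influx through hERG after potassium depolarization seen as dye fluorescence rise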
KCNQ1 block = inhibitors of human KCNQ1 channel, primary screen, cell-based, thallium flux, high-throughput | Potassium voltage-gated channel subfamily KQT member 1 (Homo sapiens), P51787 | CHO-K1 KCNQ1, FluxOR thallium flux fluorescence; stronger effect = higher value | B-score at 10 µM | hit rate 1.3% among 310,000;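 active = compounds whose thallium flux B-score, printed positive for inhibition, exceeds three library SD while starting fluorescence stays within three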;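 also: channel opened by potassium depolarization with thallium stimulus after 20 min compound exposure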
KCNK3 inh = human KCNK3 channel inhibitors, primary screen, CHO cells, FluxOR thallium flux, B-score | Potassium channel subfamily K member 3 (Homo sapiens), O14649 | B-score at 10 µM | hit rate 0.84% among 340,000 | FluxOR fluorescence; stronger effect = lower value;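 active = B-score under library mean minus 4 SD, starting fluorescence ratio at most library mean plus 5 SD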;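 also: more negative B-score means stronger inhibition of thallium flux through KCNK3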
KCNQ1 act = potentiators or activators of KCNQ1 channel, primary screen, cell-based, thallium flux, high-throughput. Potassium voltage-gated channel subfamily KQT member 1 (Homo sapiens), P51787. CHO-K1 KCNQ1, thallium flux FluxOR fluorescence; stronger effect = higher value. B-score at 10 µM. hit rate 0.35% among 310,000;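 active = fluorescence ratio B-score, a plate-corrected score, at least three library SD, with initial intensity B-score within 5 SD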
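Material: CHO-K1 cells stably expressing KCNQ1. Medium: assay buffer for compound exposure, DMSO matched across wells. Reagent: K+/Tl+ depolarizing stimulus. Compound dosing: single-concentration screen. Times: 37 °C overnight plating, 90-min dark dye load, 20-min compound pretreatment. Technique: FluxOR Tl+ flux fluorescence.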
KCNK9 inh = KCNK9 potassium channel inhibitors, primary screen, HEK293 cells, thallium flux | FluxOR thallium flux fluorescence; stronger effect = lower value | B-score at 10 µM | hit rate 1.2% among 310,000 | AID 488922, 2010;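 active = ratio B-score over 3 SD below the library mean, with starting fluorescence within 5 SD of its mean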;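 also: negative B-score means less thallium flux so channel inhibition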
Target sequence (Q9NPC2 whole entry, looked up): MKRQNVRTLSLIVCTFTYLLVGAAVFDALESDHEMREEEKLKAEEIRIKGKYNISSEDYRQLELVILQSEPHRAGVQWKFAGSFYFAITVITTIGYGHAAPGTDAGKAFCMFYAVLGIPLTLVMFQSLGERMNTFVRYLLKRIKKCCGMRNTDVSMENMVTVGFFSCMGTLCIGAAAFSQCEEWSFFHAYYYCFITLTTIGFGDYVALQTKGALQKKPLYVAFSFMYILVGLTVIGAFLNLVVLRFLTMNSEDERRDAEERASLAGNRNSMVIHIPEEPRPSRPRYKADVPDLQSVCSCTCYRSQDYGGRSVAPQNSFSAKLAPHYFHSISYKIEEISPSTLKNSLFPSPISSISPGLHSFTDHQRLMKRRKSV
KCNK3 confirm = retest of human KCNK3 channel inhibitors, confirmation, CHO cells, FluxOR thallium flux, triplicate; hit rate 99% among 2,400; FluxOR fluorescence; 0% buffer, 100% carvedilol maximal block; AID 651638, 2012; shares compounds with KCNK3 inh; ratio percent of control, % at 10 µM;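 active = ratio percent of control, averaged over triplicates, above buffer control mean plus 5 SD, cut at about 64% in these data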;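 also: ratio is the fluorescence rise from min to max over baseline after thallium stimulus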
KCNK3 uninduced = thallium flux inhibition in non-induced cells, primary screen, counter-screen for KCNK3 inhibitor project, cell-based, non-induced KCNK3 line, FluxOR thallium, triplicate | shares compounds with KCNK3 inh | AID 651747, 2012 | non-induced KCNK3 parental cells; stronger effect = lower value | thallium flux ratio (lower = more inhibition) at 10 µM | hit rate 40% among 2,400;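 active = thallium flux ratio, averaged over three wells, more than 5 SD below the buffer control mean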;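 also: host cells are CHO cells without KCNK3 induction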
Numbers stand for hits; . = inactive; / = no result given.

SMILES | hERG protect | KCNQ1 block | KCNK3 inh | KCNQ1 act | KCNK9 inh | KCNK3 confirm | KCNK3 uninduced
CN1CCN(S(=O)(=O)c2cc([N+](=O)[O-])ccc2Cl)CC1 | . | . | . | . | . | / | /
Cc1ccc(OCc2nc(C#N)c(N3CCCCC3)o2)cc1 | . | . | . | . | . | / | /
CCOC(=O)Cc1csc(NC(=O)COc2ccc(OC)cc2)n1 | . | . | . | . | . | / | /
O=C(O)/C(=C/c1ccc(Cl)c([N+](=O)[O-])c1)c1ccc(S(=O)(=O)N2CCCCC2)s1 | / | / | . | / | / | / | /
Cc1cccc(-n2c(SCC(=O)N3CC(=O)Nc4ccccc43)nc3ccccc3c2=O)c1 | . | . | -10 | . | . | 100 | .
NC(=O)CSc1nc2cc(Cl)ccc2c(=O)n1C1CCCCC1 | . | . | -10.1 | . | . | 95.3 | .
Cc1c(C(=O)N(C)Cc2ccccc2)oc2c(Cl)cccc12 | . | . | -11 | . | . | 110 | .
C=CCn1c(C)cc(C(=O)COc2ccc(N(C)S(=O)(=O)c3ccc(NC(C)=O)cc3)cc2)c1C | / | / | -12 | / | / | 105 | .
Cc1cc(CCNC=O)c(C)c2c1oc1ccccc12 | / | / | . | / | / | / | /
O=C(Nc1ccccc1N1CCOCC1)C1(c2ccc(Cl)cc2)CCC1 | . | . | -11.2 | . | . | 100.0 | .
N#Cc1c(N)n(CCc2ccc(F)cc2)c2nc3ccccc3nc12 | . | . | . | . | . | / | /
CCc1ccc(NC(=O)N(CCCN2CCOCC2)C(C)c2cc3cccc(OC)c3o2)cc1 (stereo unspecified) | . | . | -8.83 | . | . | 118.0 | .
CSC1=NSC2=NC(=O)/C(=C\c3coc4ccccc4c3=O)C(=N)N12 | / | / | . | / | / | / | /
O=C(O)CC1(CC(=O)Nc2cccc(C(=O)O)c2)CCCC1 | . | . | . | . | . | / | /
CC(C)Cc1nnc(NC(=O)CCS(=O)(=O)c2ccc(Cl)cc2)s1 | . | . | . | . | . | / | /
CN(C)CCCN(C(=O)C1COc2ccccc2O1)c1nc2cc3c(cc2s1)OCO3 (stereo unspecified) | . | . | . | . | . | / | /
N#Cc1cc2c(nc1SCC(O)CS(=O)(=O)Cc1ccc(Cl)cc1)CCCC2 (stereo unspecified) | . | . | -11 | . | . | 109 | 0.15
CC(C)(C)n1nnnc1C(c1cccnc1)N1CCN(c2cccc(C(F)(F)F)c2)CC1 (stereo unspecified) | . | . | -10 | . | . | 77 | .
O=C(Nc1cccc(-n2cnnn2)c1)c1cccs1 | . | . | -10.5 | . | . | 79.3 | .
CCOC(=O)c1sc2nc(C)nc(NCc3ccc(F)cc3)c2c1C | . | . | -10.2 | . | . | 116.3 | 0.153
COc1ccccc1-n1c(SCC(=O)Nc2ccccc2F)nc2[nH]ncc2c1=O | . | . | -9.6 | . | . | 114 | .
CCN(c1cccc(C)c1)S(=O)(=O)c1ccc(-c2cc(C)no2)s1 | . | . | -8.79 | . | . | 102.7 | .
OC1CCCN(c2c3c(nc4cc(-c5cccc(Cl)c5)nn24)CCC3)C1 (stereo unspecified) | . | . | -10 | . | . | 93 | .
CCOC(=O)N1CCC2(CC1)CC(=O)c1c(ccc3oc(C(=O)O)c(C)c13)O2 | . | . | -14.9 | . | . | . | .
Cc1cccc(OCCSCc2nc3ccccc3[nH]2)c1 | . | . | . | . | . | / | /
SMILES | hERG protect | KCNQ1 block | KCNK3 inh | KCNQ1 act | KCNK9 inh | KCNK3 confirm | KCNK3 uninduced
COc1ccc(C(=O)Nc2ccc(C(=O)c3ccccc3)cc2)cc1 | . | . | . | . | . | / | /
S=c1[nH]nc(-c2ccc(Br)cc2)n1-c1ccc(Br)cc1 | . | . | -11 | . | . | 75 | .
Cc1cccn2c(=O)c(/C=C(\C#N)C(N)=O)c(N3CCN(c4cccc(Cl)c4)CC3)nc12 | . | . | -10 | . | -7.2 | 102 | .
Cc1csc(NC(=O)CSc2nccn2C)n1 | . | . | . | . | . | / | /
COc1ccc2nc(NC(=O)Nc3cccc4ccccc34)sc2c1 | . | . | . | . | . | / | /
CC(C)c1ccc(NC2CCCN(C(=O)c3ccoc3)C2)cc1 (stereo unspecified) | . | . | . | . | . | / | /
CC(=O)Nc1ccc(NC(=O)Nc2ccc3c(c2)N(C)C(=O)CS3)cc1 | . | . | . | . | . | / | /
Cc1cc(F)ccc1S(=O)(=O)N1CCCOC1CNC(=O)C(=O)NCc1ccc2c(c1)OCO2 (stereo unspecified) | . | . | . | . | . | / | /
CC(=O)Nc1cccc(NC(=O)CSc2ncc(-c3ccc(Cl)cc3)n2Cc2ccco2)c1 | . | 7 | -11 | . | . | 119 | 0.14
COc1ccc2nc(SCC(=O)Nc3cc(OC)c(OC)cc3C(=O)O)c(C)cc2c1 | . | . | . | . | . | / | /
Cc1cccc(C(=O)Nc2cc(NC(=O)c3cccs3)ccc2C)c1 | . | . | -9.73 | . | . | 112.0 | .
CC(=O)Nc1nc(S(=O)(=O)c2ccc(C)cc2)c(Cl)s1 | . | . | . | . | . | / | /
N#CCCN(C(=O)COC(=O)CCN=C1NS(=O)(=O)c2ccccc21)c1ccc(F)cc1 | . | . | . | . | . | / | /
CCOC(=O)c1c(NC(=O)c2cccs2)sc(C)c1CC | . | . | -9.8 | . | -7.5 | 119 | .
Clc1ccccc1Cn1nc(-c2ccccc2)nc1-c1ccccc1 | . | . | . | . | . | / | /
COc1ccccc1/C=C/C(=O)NCC(=O)N/N=C/c1ccc(C)o1 | . | . | . | . | . | / | /
O=C(CSC1=N/C(=C/c2ccco2)C(=O)N1c1ccc(OC(F)F)cc1)NC1CCS(=O)(=O)C1 (stereo unspecified) | . | . | -8.9 | . | . | 83 | .
CC(=O)N(/N=C1/C(=O)Nc2ccccc21)c1ccccc1 | . | . | -9 | . | . | 125 | 0.12
CC(C)CN(CC(C)C)c1nc(N)c(C#N)c(CC#N)c1C#N | . | . | -10.6 | . | -7.52 | 92.0 | .
Cc1ccc(/C=c2\sc3n(c2=O)CN(c2ccc(Br)cc2)CN=3)o1 | . | . | . | . | . | / | /
CC(C1CC1)N(Cc1ccccc1)C(=S)Nc1ccccc1 (stereo unspecified) | . | . | -12 | . | . | 113 | .
O=C1OC(c2ccccc2)(c2ccccc2)c2ccccc21 | / | / | -12 | / | / | 107 | .
COc1ccc(NC(=O)NNC(=O)COc2ccc([N+](=O)[O-])c(C)c2)cc1OC | . | . | . | . | . | / | /
O=C(/C=C\c1ccc2c(c1)OCO2)Nc1c2c(nn1-c1ccc(Cl)cc1)CSC2 | . | . | -8.9 | . | -7 | 65 | .
